From ChEMBL document CHEMBL1123828, “Carbostyril derivatives having potent beta-adrenergic agonist properties” (J Med Chem, 1987) come the findings set out here.

As a reminder, the IC50 is the concentration needed to halve the response being measured. Lower therefore signals greater potency. The term EC50 denotes the midpoint of the concentration-response curve.

The target of assay [1] is Adrenergic receptor beta (Rattus norvegicus, UniProt P18090+P10608+P26255). Briefly: The compound was evaluated for the inhibition of [125I]cyanopindolol binding to beta adrenergic receptor in rat reticulocyte membrane. In kind it is cell membranes.
For assay [2], the species on record is Rattus norvegicus. Briefly: The compound was evaluated for its ability to stimulate adenylate cyclase activity. It is filed as functional. The method in brief: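 Rat reticulocyte membranes (0.01–0.05 mg protein) incubated 10 min at 32 °C in 50 mM Tris-HCl pH 7.4 with 1.6 mM ATP, 5 mM MgCl2, 1 mM EGTA, 10 mM theophylline, 0.01% BSA, creatine phosphokinase/phosphocreatine, 0.5 mM GTP and varying ligand concentrations. Stopped by boiling with EDTA buffer; cAMP measured by competitive protein binding. Basal and GTP activity subtracted; EC50 from dose-effect analysis.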

Assay [3] is filed under the species Rattus norvegicus. The experiment in a line: The compound was evaluated for the intrinsic activity compared to (-)-isoproterenol. It is filed as functional.

`CC(C)(Cc1ccccc1)NCC(O)c1ccc(O)c2nc(O)ccc12` (centres undefined) yielded an IC50 in assay [1] of 3.1 nM. This compound yielded an EC50 in assay [2] of 6.9 nM. In assay [3], this compound registered an IA of 1.
The matching figures for `CC(C)(Cc1ccc(N)cc1)NCC(O)c1ccc(O)c2nc(O)ccc12` (centres undefined): 22 nM, 14.2 nM and 1.
Taken in the same sequence, the figures for `CC(C)(Cc1ccc(I)cc1)NCC(O)c1ccc(O)c2nc(O)ccc12` (centres undefined) were 7.6 nM, 5.6 nM and 1.3.
In turn, `CC(C)NCC(O)c1ccc(O)c(O)c1` (single isomer, unassigned; (-)) [ISOPROTERENOL] returned an EC50 in assay [2] of 226 nM. In addition, in assay [3], the IA stood at 1.
`CC(C)(Cc1ccc(NC(=O)CBr)cc1)NCC(O)c1ccc(O)c2nc(O)ccc12` (centres undefined): in assay [1], the IC50 came to 5.3 nM. The same compound displayed an EC50 in assay [2] of 8.5 nM. Also, the IA in assay [3] is recorded as 1.2.
